Calls of active or inactive are those of the source. The rule behind the calls is not given here.
Experiments:
[1] = molecular target: T1, Alpha-galactosidase A (Homo sapiens) (UniProt P06280); assay: Inhibition of lysosomal alpha-galactosidase in human fibroblast at 50 uM after 24 hrs
T1 sequence (whole entry): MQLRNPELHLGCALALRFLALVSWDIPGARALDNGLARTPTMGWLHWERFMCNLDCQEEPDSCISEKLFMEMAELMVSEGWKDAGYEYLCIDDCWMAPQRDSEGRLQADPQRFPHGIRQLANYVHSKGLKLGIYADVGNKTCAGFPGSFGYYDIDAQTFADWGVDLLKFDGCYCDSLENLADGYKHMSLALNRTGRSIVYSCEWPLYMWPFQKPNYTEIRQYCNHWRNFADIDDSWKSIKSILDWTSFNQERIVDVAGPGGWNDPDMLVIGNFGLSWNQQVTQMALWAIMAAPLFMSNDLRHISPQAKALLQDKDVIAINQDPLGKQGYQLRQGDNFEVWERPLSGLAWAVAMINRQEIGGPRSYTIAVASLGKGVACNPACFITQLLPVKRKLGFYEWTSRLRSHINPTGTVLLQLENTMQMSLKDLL
Procedure, shortened: (§1)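 Wild-type human fibroblasts (DMEM, 10% FBS, passages 14–30) were plated overnight, then exposed to compound in fresh medium for 24 h at 37 °C, 5% CO2. Lysosomal enzyme activity was then assayed in intact monolayers after the medium was removed. Triplicate determinations.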

[2] = molecular target: Lysosomal alpha-glucosidase (Homo sapiens) (UniProt P10253); assay: Inhibition of lysosomal alpha-glucosidase in human fibroblast at 50 uM after 24 hrs; procedure, shortened: as §1
[3] = molecular target: T2, Lysosomal acid glucosylceramidase (Homo sapiens, UniProt P04062); assay: Competitive inhibition of recombinant Imiglucerase using 4-methylumbelliferyl-beta-D-glucopyranoside as substrate preincubated for 30 mins before substrate addition at pH 5.2 by Lineweaver-Burk plot assay
T2 sequence (P04062 whole entry): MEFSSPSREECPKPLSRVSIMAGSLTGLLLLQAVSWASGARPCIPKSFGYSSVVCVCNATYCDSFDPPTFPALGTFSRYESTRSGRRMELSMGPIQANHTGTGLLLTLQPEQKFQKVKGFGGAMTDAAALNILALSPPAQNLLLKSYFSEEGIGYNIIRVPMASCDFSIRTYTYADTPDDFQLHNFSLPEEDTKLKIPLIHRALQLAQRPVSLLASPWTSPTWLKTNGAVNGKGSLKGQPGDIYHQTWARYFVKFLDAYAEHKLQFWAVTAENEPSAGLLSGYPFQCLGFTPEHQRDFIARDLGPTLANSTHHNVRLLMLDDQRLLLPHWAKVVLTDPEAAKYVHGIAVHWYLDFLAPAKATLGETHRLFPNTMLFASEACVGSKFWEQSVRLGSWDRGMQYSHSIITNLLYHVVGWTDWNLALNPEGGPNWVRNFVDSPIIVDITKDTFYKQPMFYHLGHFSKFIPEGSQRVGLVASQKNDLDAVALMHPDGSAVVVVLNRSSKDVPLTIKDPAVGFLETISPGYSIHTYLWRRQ

[4] = molecular target: T2, Lysosomal acid glucosylceramidase; assay: Competitive inhibition of recombinant Imiglucerase using 4-methylumbelliferyl-beta-D-glucopyranoside as substrate preincubated for 30 mins before substrate addition at pH 7.0 Lineweaver-Burk plot assay
[5] = molecular target: T2, Lysosomal acid glucosylceramidase; assay: Competitive inhibition of recombinant Imiglucerase using 4-methylumbelliferyl-beta-D-glucopyranoside as substrate preincubated for 30 mins before substrate addition at pH 5.2 by Dixon plot assay
[6] = molecular target: T2, Lysosomal acid glucosylceramidase; assay: Binding affinity to recombinant imiglucerase using 4-methylumbelliferyl-beta-D-glucopyranoside as substrate preincubated for 30 mins before substrate addition by Lineweaver-Burk plot assay
[7] = molecular target: T2, Lysosomal acid glucosylceramidase; assay: Binding affinity to recombinant imiglucerase using 4-methylumbelliferyl-beta-D-glucopyranoside as substrate preincubated for 30 mins before substrate addition by Dixon plot assay
[8] = molecular target: T3, Non-lysosomal glucosylceramidase (Mus musculus) (UniProt Q69ZF3); assay: Inhibition of GBA2 activity in mouse tissue homogenate at 50 uM
T3 sequence (whole entry): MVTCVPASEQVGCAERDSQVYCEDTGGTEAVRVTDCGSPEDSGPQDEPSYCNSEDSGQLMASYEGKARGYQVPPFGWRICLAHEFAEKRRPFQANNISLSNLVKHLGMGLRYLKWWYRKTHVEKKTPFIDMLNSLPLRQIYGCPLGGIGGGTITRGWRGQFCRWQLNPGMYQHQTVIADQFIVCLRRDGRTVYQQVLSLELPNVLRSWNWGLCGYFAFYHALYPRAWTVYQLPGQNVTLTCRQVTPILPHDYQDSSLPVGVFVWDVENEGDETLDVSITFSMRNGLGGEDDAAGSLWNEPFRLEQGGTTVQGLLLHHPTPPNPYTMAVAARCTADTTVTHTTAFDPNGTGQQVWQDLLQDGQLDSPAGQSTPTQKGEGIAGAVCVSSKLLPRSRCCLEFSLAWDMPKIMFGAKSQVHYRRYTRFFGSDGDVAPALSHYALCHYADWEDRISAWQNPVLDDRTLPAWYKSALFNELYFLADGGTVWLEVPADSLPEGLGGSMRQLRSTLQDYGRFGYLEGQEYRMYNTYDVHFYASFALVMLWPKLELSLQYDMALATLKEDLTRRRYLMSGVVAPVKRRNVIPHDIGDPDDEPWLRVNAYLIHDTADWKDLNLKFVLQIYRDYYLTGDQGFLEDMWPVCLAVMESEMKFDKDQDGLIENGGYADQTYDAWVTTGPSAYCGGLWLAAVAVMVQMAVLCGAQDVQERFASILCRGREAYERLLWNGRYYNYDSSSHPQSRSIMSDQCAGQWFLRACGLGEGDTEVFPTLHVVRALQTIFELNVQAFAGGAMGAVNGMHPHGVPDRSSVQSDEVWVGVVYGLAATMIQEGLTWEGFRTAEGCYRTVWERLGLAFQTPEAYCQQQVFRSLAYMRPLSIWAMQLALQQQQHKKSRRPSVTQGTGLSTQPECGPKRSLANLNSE
Procedure, shortened: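 Mouse tissue homogenates were used to separate nonlysosomal GBA2 from lysosomal GCase β-glucosidase activity. Compounds were screened at 50 and 5 μM with 3 mM substrate. Two independent experiments, each run in duplicate.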

Oryza sativa = assay: Inhibition of rice alpha-glucosidase at 100 uM
Prunus dulcis = assay: Inhibition of almond beta-glucosidase at 100 uM
[9] = Stabilization of recombinant imiglucerase at 1 uM at 48 degC after 60 mins by fluorimetry relative to incubation at 37 degC
Procedure, shortened: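 Imiglucerase (2 mg/mL aliquots) heated at 48 °C with compound, three concentrations. At set times, residual activity measured with 4 mM 4-MU-β-glucoside (McIlvaine pH 5.2, Triton X-100, taurocholate) after acetate-phosphate pH 5.0, 10 min at 37 °C. Read at 355/460 nm. Ratio is relative enzymatic activity, inhibitor vs control, taken at 60 min. Activity relative to unheated (37 °C) enzyme; triplicate.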

Row | SMILES | inhibition [1] | inhibition [2] | IC50 [3] | IC50 [4] | IC50 [5] | Ki [6] | Ki [7] | inhibition [8] | inhibition (Oryza sativa) | inhibition (Prunus dulcis) | Ratio [9]
1 | CCCCCCCCCN[C@H]1[C@H](O)[C@@H](O)[C@H](O)[C@@H](O)[C@H]1OC.Cl | inactive | inactive | 0.13 µM | 0.019 µM | 0.13 µM | 0.053 µM | 0.053 µM | Active | inactive | inactive | 2
2 | CCCCCCCCCN[C@H]1[C@H](O)[C@@H](O)[C@H](O)[C@@H](O)[C@@H]1OCCCCCCCCC.Cl | – | – | 0.67 µM | 0.17 µM | 0.67 µM | 0.28 µM | 0.28 µM | Active | inactive | inactive | 5.2
3 | CCCCCCCCCN[C@H]1[C@H](O)[C@@H](O)[C@H](O)[C@@H](O)[C@@H]1OC.Cl | inactive | inactive | 4.4 µM | 0.67 µM | 4.4 µM | 1.58 µM | 1.58 µM | Active | inactive | inactive | –
4 | CCCCCCCCCN[C@H]1[C@H](O)[C@@H](O)[C@H](O)[C@@H](O)[C@@H]1O | inactive | inactive | 3.9 µM | 0.78 µM | 3.9 µM | 1.9 µM | 1.9 µM | Active | inactive | inactive | –
5 | CCCCCCCCCN(CCCCCCCCC)[C@@H]1[C@H](O)[C@H](O)[C@@H](O)[C@H](O)[C@H]1O.Cl | – | – | 1.72 µM | 0.53 µM | 1.72 µM | 0.82 µM | 0.82 µM | Active | inactive | inactive | 1.2
6 | CCCCCCCCCN[C@@H]1[C@H](O)[C@@H](O)[C@H](O)[C@@H](O)[C@@H]1O | inactive | inactive | 52.6 µM | 24.9 µM | 52.6 µM | 17.9 µM | 17.9 µM | 92% | inactive | inactive | –
7 | CCCCCCCCCN[C@@H]1[C@H](O)[C@H](O)[C@@H](O)[C@H](O)[C@H]1O.Cl | inactive | inactive | 0.08 µM | 0.025 µM | 0.08 µM | 0.032 µM | 0.032 µM | Active | inactive | inactive | 5
8 | CCCCCCCCCO[C@H]1[C@@H](N)[C@H](O)[C@@H](O)[C@H](O)[C@H]1O.Cl | inactive | inactive | 0.45 µM | 0.12 µM | 0.45 µM | 0.13 µM | 0.13 µM | Active | inactive | inactive | 2.2
9 | CCCCCCCCCN[C@H]1[C@H](O)[C@@H](O)[C@H](O)[C@@H](O)[C@H]1OCCCCCCCCC.Cl | – | – | 0.004 µM | 0.005 µM | 0.004 µM | 0.001 µM | 0.001 µM | Active | inactive | inactive | 29
